Source: ChEMBL document CHEMBL4622989, “From Bacteria to Cancer: A Benzothiazole-Based DNA Gyrase B Inhibitor Redesigned for Hsp90 C-Terminal Inhibition” (ACS Med Chem Lett, 2020)
pEC50: −log10 of the molar value. Active and inactive are the calls of the source. The rule behind the calls is not given here.

Tests used:
[1] = system: SK-BR-3; assay: Antiproliferative activity against human SKBR3 cells assessed as reduction in cell viability; assay type: functional, cell-based
[2] = system: MCF7; assay: Antiproliferative activity against human MCF7 cells assessed as reduction in cell viability; assay type: functional, cell-based
[3] = molecular target: T1, Heat shock protein HSP90 (Homo sapiens, UniProt P07900+P08238); assay: Inhibition of HSP90 at C-terminus in human SKBR3 cell lysates at 0.5 to 5 times antiproliferative EC50 after 24 hrs by Western blot analysis; assay type: cell-based; details: SK-BR-3
Summary of the method: (§1)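 SKBr3 breast cancer cells were treated for 24 h and then lysed. Hsp90-dependent client proteins and Hsp70 in the lysates were analysed by Western blot. Geldanamycin at 500 nM served as the reference treatment. Blot images were quantified.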

[4] = molecular target: T1, Heat shock protein HSP90; assay: Inhibition of HSP90 at N-terminus in human SKBR3 cell lysates assessed as induction of heat shock response by measuring increase in HSP70 protein level at 0.1 to 10 uM after 24 hrs by Western blot analysis; assay type: cell-based; details: sk-br-3, 24 h; summary of the method: as §1
[5] = molecular target: T1, Heat shock protein HSP90; assay: Inhibition of HSP90 at C-terminus in human SKBR3 cell lysates assessed as induction of Her2 protein degradation at 0.1 to 10 uM after 24 hrs by Western blot analysis; assay type: cell-based; details: SK-BR-3; summary of the method: as §1
[6] = molecular target: T1, Heat shock protein HSP90; assay: Inhibition of HSP90 at C-terminus in human SKBR3 cell lysates assessed as induction of Raf1 protein degradation at 0.1 to 10 uM after 24 hrs by Western blot analysis; assay type: cell-based; details: SK-BR-3; summary of the method: as §1
[7] = molecular target: T1, Heat shock protein HSP90; assay: Inhibition of HSP90 at C-terminus in human SKBR3 cell lysates assessed as induction of CDK4 protein degradation at 0.1 to 10 uM after 24 hrs by Western blot analysis; assay type: cell-based; details: SK-BR-3; summary of the method: as §1
[8] = molecular target: T1, Heat shock protein HSP90; assay: Inhibition of HSP90 at C-terminus in human SKBR3 cell lysates assessed as induction of AKT protein degradation at 0.1 to 10 uM after 24 hrs by Western blot analysis; assay type: cell-based; details: SK-BR-3; summary of the method: as §1

Row | Compound | pEC50 [1] | pEC50 [2] | other results
1 | CCOC(=O)C(=O)Nc1ccc2nc(NC(=O)c3ccc(OC)cc3)sc2c1 | 4.97 | < 4.30 | –
2 | CCOC(=O)C(=O)Nc1nc2ccc(NC(=O)c3cc(Br)c(Br)[nH]3)cc2s1 | 5.44 | 5.00 | –
3 | CCOC(=O)C(=O)Nc1ccc2nc(NC(=O)c3cc(Br)c(Br)[nH]3)sc2c1 | 5.62 | < 4.30 | inhibition [3]: Active
4 | CCOC(=O)C(=O)Nc1ccc2nc(NC(=O)c3ncccn3)sc2c1 | < 4.30 | < 4.30 | –
5 | CC(=O)Nc1nc2ccc(NC(=O)c3cc(Br)c(Br)[nH]3)cc2s1 | < 4.30 | < 4.30 | –
6 | CCOC(=O)C(=O)Nc1ccc2nc(NC(=O)c3cc4ccc(OC)cc4[nH]3)sc2c1 | 5.17 | < 4.30 | –
7 | CCOC(=O)C(=O)Nc1nc2ccc(NC(=O)c3cc(Br)c[nH]3)cc2s1 | 4.55 | 4.38 | –
8 | CCOC(=O)C(=O)Nc1ccc2nc(NC(=O)c3cc4ccccc4[nH]3)sc2c1 | 5.27 | 5.05 | –
9 | COc1ccc2[nH]c(C(=O)Nc3nc4ccc(NC(=O)C(=O)c5ccccc5)cc4s3)cc2c1 | < 4.30 | < 4.30 | –
10 | CCOC(=O)C(=O)Nc1ccc2nc(NC(=O)c3cc4cc(C)ccc4[nH]3)sc2c1 | 5.55 | 5.00 | –
11 | CCOC(=O)C(=O)Nc1ccc2nc(NC(=O)c3cc4cc(CC)ccc4[nH]3)sc2c1 | 4.69 | 4.60 | –
12 | CCOC(=O)C(=O)Nc1ccc2nc(NC(=O)c3ccc4c(c3)OCO4)sc2c1 | < 4.30 | < 4.30 | –
13 | CC(=O)C(=O)Nc1ccc2nc(NC(=O)c3cc4ccccc4[nH]3)sc2c1 | < 4.30 | < 4.30 | –
14 | CCOC(=O)C(=O)Nc1ccc2nc(NC(=O)c3cc4cc(OC)ccc4[nH]3)sc2c1 | 6.07 | 5.15 | inhibition (INH) [4]: Not Active; inhibition [5]: Active; inhibition [6]: Active; inhibition [7]: Active; inhibition [8]: Active
15 | CCOC(=O)C(=O)Nc1nc2ccc(NC(=O)c3cc4ccccc4[nH]3)cc2s1 | 5.16 | 4.95 | –
16 | Cc1ccc2[nH]c(C(=O)Nc3nc4ccc(NC(=O)C(=O)c5ccccc5)cc4s3)cc2c1 | < 4.30 | < 4.30 | –
17 | CCOC(=O)C(=O)Nc1nc2ccc(NC(=O)c3ccccc3)cc2s1 | 5.01 | < 4.30 | –
